Active and inactive are the calls of the source. The rule behind the calls is not given here.
Experiments:
[1] = biological target: Phosphatidylinositol 4,5-bisphosphate 3-kinase catalytic subunit alpha isoform (Homo sapiens, UniProt P42336); assay: Inhibition of PI3Kalpha by LanthaScreen Eu kinase binding assay
In short: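 Eu kinase binding TR-FRET assay (tracer displacement). PIK3CA/PIK3R1 at 5 nM with kinase tracer 20 nM and Eu-anti-His antibody 2 nM, all final. Buffer 25 mM Tris-HCl, 5 mM MgCl2, 0.02% CHAPS.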

[2] = biological target: T1, Serine/threonine-protein kinase mTOR (Homo sapiens, UniProt P42345); assay: Inhibition of mTOR by LanthaScreen Eu kinase binding assay
In short: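 Eu kinase binding TR-FRET displacement with FRAP1 (mTOR) at 5 nM, kinase tracer 20 nM and Eu-anti-GST antibody 2 nM, all final. Buffer 25 mM Tris-HCl, 5 mM MgCl2, 0.02% CHAPS.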

[3] = biological target: T2, 3-phosphoinositide-dependent protein kinase 1 (Homo sapiens, UniProt O15530); assay: Inhibition of PDK1 by Z'-LYTE kinase activity assay
T2 sequence (O15530 whole entry): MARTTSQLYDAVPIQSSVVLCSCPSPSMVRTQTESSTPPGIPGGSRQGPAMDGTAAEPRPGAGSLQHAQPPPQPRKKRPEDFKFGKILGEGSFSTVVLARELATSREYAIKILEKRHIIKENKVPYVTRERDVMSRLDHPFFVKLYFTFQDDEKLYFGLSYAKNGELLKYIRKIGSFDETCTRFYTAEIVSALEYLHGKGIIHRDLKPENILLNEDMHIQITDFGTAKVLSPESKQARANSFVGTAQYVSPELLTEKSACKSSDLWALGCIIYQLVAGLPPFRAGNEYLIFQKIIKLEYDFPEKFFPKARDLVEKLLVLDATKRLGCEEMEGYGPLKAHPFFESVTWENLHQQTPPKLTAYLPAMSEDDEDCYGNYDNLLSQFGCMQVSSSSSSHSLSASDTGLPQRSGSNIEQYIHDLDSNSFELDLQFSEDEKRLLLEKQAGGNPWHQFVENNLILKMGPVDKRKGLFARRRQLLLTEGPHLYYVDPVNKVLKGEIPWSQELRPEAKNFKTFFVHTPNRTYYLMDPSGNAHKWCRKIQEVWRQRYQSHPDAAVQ

[4] = biological target: T1, Serine/threonine-protein kinase mTOR; assay: Inhibition of mTORC1 expressed in HEK293 cells assessed as PRAS40 Ser183 phosphorylation level by LanthaScreen cellular assay; type: cell-based
In short: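 HEK293E cells stably expressing GFP-substrate fusions (AKT for pThr308; PRAS40 for pSer183), 20,000 per well, serum-starved overnight in low-glucose DMEM + 0.1% BSA. Lysed with 2 nM Tb-labeled phosphospecific antibody; TR-FRET read after 2 h at room temperature. IC50 by curve fitting.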

[5] = biological target: RAC-alpha serine/threonine-protein kinase (Homo sapiens) (UniProt P31749); assay: Inhibition of AKT1 by biochemical assay
Chain of RAC-alpha serine/threonine-protein kinase (Homo sapiens) (P31749 whole entry): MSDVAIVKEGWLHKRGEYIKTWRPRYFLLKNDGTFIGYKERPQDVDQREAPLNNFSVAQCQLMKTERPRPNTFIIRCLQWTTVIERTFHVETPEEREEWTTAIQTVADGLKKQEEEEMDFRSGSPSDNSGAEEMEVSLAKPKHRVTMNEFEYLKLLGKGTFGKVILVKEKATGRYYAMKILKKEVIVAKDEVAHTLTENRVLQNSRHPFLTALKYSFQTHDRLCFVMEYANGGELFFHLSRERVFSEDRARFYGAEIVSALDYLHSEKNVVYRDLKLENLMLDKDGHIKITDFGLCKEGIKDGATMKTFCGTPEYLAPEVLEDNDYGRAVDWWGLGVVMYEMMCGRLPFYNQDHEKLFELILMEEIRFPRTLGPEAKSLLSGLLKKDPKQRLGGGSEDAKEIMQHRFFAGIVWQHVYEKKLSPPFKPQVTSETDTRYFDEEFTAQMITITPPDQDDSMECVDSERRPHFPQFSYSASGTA

[6] = tested on: PC-3; assay: Growth inhibition of human PC3 cells after 72 hrs by ATPlite assay; type: functional; settings: PC-3, 72 h
In short: (§1)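 Cells seeded at about 3000 per well, grown 24 h, then given fresh medium and test compound in triplicate at 0.5 to 100µM in DMSO (0.5% final). Exposure 72 h at 37 °C, 5% CO₂. Viability measured by ATPlite luminescence and normalized to DMSO-treated controls. GI50 obtained by curve fitting. HeLa cultured in DMEM/10% FBS; MCF7, MDA-MB-231 and PC3 cultured in RPMI+GlutaMAX/10% FBS.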

[7] = tested on: MDA-MB-231; assay: Growth inhibition of human MDA-MB-231 cells after 72 hrs by ATPlite assay; type: functional; settings: MDA-MB-231, 72 h; in short: as §1
[8] = tested on: MCF7; assay: Growth inhibition of human MCF7 cells after 72 hrs by ATPlite assay; type: functional; settings: MCF7, 72 h; in short: as §1
[9] = biological target: Phosphatidylinositol 4,5-bisphosphate 3-kinase catalytic subunit gamma isoform (Homo sapiens, UniProt P48736); assay: Inhibition of PI3Kgamma
Chain of Phosphatidylinositol 4,5-bisphosphate 3-kinase catalytic subunit gamma isoform (P48736 whole entry, canonical isoform): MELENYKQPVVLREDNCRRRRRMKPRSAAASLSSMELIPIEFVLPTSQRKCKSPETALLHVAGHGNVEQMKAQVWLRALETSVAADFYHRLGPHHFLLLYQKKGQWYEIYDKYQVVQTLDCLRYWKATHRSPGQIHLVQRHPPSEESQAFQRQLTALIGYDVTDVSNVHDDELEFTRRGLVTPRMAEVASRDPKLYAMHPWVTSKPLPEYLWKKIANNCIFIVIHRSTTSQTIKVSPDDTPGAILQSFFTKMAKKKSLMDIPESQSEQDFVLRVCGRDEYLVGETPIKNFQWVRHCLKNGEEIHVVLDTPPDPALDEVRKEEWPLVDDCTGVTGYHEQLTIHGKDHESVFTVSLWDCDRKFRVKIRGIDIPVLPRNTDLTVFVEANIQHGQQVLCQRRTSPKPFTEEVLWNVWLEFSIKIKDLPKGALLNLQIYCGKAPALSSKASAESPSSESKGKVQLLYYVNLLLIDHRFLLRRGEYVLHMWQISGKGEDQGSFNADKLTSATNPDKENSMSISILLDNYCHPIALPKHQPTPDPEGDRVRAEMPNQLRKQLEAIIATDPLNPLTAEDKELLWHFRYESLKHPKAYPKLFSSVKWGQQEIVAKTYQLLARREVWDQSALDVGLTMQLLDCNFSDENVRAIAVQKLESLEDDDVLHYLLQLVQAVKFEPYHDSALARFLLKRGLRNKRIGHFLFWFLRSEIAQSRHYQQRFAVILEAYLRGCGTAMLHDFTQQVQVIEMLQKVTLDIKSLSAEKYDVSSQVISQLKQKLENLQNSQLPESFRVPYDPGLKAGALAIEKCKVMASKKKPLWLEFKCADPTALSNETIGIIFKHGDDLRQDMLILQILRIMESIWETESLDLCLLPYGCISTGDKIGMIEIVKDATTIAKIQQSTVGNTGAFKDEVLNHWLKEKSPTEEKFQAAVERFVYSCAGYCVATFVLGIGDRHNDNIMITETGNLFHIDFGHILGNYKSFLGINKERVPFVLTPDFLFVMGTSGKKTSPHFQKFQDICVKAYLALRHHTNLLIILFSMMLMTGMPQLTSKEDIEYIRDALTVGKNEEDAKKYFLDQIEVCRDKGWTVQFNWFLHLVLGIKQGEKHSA

[10] = biological target: T3, Phosphatidylinositol 4,5-bisphosphate 3-kinase catalytic subunit delta isoform (Homo sapiens, UniProt O00329); assay: Inhibition of PI3Kdelta; settings: read-out: IC50
T3 sequence (O00329 whole entry): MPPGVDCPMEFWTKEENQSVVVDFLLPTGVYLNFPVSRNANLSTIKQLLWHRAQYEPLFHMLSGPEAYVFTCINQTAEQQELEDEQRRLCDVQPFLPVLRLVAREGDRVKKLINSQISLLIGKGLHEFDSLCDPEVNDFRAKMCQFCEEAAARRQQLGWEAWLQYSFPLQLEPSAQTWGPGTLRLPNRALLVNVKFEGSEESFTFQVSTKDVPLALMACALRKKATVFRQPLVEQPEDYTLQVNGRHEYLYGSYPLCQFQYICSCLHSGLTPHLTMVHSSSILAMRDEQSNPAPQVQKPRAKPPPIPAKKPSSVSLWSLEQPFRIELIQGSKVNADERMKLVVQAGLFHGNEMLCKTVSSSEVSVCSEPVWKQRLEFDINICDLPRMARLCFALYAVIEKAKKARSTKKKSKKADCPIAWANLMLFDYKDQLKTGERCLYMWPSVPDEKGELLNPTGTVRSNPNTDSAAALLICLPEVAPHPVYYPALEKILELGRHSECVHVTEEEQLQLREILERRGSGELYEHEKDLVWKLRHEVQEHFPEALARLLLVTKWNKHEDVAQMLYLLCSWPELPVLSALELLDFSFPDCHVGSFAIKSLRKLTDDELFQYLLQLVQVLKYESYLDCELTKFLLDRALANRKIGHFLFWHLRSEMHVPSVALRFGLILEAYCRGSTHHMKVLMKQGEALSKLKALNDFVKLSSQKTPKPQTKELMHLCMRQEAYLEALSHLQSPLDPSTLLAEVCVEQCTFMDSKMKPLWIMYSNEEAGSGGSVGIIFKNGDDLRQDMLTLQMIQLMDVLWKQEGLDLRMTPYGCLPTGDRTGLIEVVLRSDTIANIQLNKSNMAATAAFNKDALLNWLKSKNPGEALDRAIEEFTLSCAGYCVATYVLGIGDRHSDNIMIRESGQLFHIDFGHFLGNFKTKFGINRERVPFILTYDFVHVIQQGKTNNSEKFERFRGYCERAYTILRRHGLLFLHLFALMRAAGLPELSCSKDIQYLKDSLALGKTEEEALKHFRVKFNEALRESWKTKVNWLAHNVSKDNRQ

[11] = tested on: HeLa; assay: Growth inhibition of human HeLa cells after 72 hrs by ATPlite assay; type: functional; in short: as §1
[12] = tested on: Liver microsomes; assay: Metabolic stability in rat liver microsomes; type: ADME, Microsome
In short: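 Rat liver microsomes (1 mg/ml protein) with 4µM compound in 50mM phosphate pH 7.2. Pre-incubated 5 min at 37.5 °C, then started with 2mM NADPH and run 1 h. Samples taken every 15 min, quenched in methanol with internal standard, analyzed by LC-MS. Duplicate runs alongside two control compounds of known half-life. Half-life reported.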

[13] = tested on: Plasma; assay: Metabolic stability in rat plasma assessed as compound remaining at 1 uM after 60 mins by Lc/Ms method; type: ADME, cell-free; settings: 1 h
In short: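 Compound at 1 µM (2.5% DMSO final) in fresh rat plasma at 37 °C. Stopped at 0, 30 and 60 min with two volumes methanol plus internal standard, then LC-MS. Percent parent remaining relative to 0 min, from peak area ratios to internal standard. Duplicate runs, with a plasma-labile positive control.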

Chain of Phosphatidylinositol 4,5-bisphosphate 3-kinase catalytic subunit alpha isoform (P42336 whole entry, canonical isoform): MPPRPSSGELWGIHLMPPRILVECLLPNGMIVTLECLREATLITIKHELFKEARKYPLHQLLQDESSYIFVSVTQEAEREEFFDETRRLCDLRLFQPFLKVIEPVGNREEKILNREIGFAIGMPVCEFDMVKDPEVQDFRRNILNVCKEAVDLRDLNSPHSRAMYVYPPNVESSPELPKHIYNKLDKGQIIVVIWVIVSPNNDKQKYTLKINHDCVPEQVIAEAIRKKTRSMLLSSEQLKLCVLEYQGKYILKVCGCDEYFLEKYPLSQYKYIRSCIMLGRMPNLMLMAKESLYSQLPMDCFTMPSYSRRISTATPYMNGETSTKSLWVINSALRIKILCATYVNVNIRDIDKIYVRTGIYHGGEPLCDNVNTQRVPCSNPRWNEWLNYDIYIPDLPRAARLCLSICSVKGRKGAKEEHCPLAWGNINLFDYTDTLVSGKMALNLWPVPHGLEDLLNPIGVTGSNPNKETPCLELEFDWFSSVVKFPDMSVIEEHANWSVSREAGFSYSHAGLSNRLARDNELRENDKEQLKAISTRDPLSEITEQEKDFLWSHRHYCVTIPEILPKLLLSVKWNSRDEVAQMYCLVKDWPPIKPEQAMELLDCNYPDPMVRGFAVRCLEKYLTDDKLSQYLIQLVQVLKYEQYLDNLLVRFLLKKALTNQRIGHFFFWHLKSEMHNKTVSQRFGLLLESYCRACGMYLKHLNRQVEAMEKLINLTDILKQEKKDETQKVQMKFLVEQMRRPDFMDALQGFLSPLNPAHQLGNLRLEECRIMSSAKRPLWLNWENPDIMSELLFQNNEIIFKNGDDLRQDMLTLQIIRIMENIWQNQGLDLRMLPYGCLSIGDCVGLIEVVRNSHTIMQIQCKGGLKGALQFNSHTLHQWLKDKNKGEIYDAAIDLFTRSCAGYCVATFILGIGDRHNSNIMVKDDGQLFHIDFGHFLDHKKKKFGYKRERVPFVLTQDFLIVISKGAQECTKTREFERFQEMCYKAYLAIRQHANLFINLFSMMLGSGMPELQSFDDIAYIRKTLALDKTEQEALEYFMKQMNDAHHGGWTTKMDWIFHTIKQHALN

Structure (SMILES) | IC50 [1] | IC50 [2] | IC50 [3] | IC50 [4] | inhibition [5] | GI50 [6] | GI50 [7] | GI50 [8] | IC50 [9] | IC50 [10] | GI50 [11] | t1/2 [12] | Stability [13]
FC(F)(F)c1cc(C#Cc2n[nH]c3ccccc23)cc(C(F)(F)F)c1 | > 100 µM | > 100 µM | > 100 µM | > 100 µM | inactive |  |  |  |  |  |  |  | 
C(#CC1CC1)c1n[nH]c2ccccc12 | > 100 µM | > 100 µM | > 100 µM | > 50 µM | inactive |  |  |  |  |  |  |  | 
CN(C)CC#Cc1n[nH]c2ccccc12 | > 50 µM | > 100 µM | > 100 µM | > 50 µM | inactive |  |  |  |  |  |  |  | 
C(#CC1CCCC1)c1n[nH]c2ccccc12 | > 100 µM | > 100 µM | > 100 µM | > 50 µM | inactive |  |  |  |  |  |  |  | 
C(#Cc1n[nH]c2ncccc12)c1cccnc1 | 9 µM | 5 µM | > 50 µM | > 10 µM | inactive |  |  |  |  |  |  |  | 
C(#Cc1n[nH]c2ncccc12)c1ccncc1 | 3.05 µM |  | > 50 µM |  | inactive |  |  |  |  |  |  |  | 
Fc1cc(F)cc(C#Cc2n[nH]c3ccccc23)c1 | > 100 µM | > 100 µM | > 100 µM | > 200 µM | inactive |  |  |  |  |  |  |  | 
C(#Cc1n[nH]c2ccccc12)c1ccccc1 | > 100 µM | > 100 µM | > 50 µM | > 50 µM | inactive |  |  |  |  |  |  |  | 
C(#Cc1n[nH]c2ccccc12)c1ccccn1 | > 100 µM | > 100 µM | > 25 µM | > 50 µM | inactive |  |  |  |  |  |  |  | 
Nc1ccccc1C#Cc1n[nH]c2ccccc12 | > 100 µM | > 100 µM | > 100 µM | > 50 µM | inactive |  |  |  |  |  |  |  | 
Nc1ccc(C#Cc2n[nH]c3ccccc23)cc1 | 1.05 µM | 4.97 µM | 39.2 µM | 10.8 µM | inactive | 2.51 µM | 8.28 µM | 3.23 µM | > 100 µM | > 100 µM |  |  | 
N#Cc1ccc(C#Cc2n[nH]c3ccccc23)cc1 | > 100 µM | > 100 µM | > 100 µM | > 50 µM | inactive |  |  |  |  |  |  |  | 
C(#Cc1n[nH]c2ccccc12)c1ccsc1 | > 100 µM | > 100 µM | > 100 µM | > 100 µM | inactive |  |  |  |  |  |  |  | 
C(#Cc1n[nH]c2ccccc12)c1cccnc1 |  | > 100 µM |  | > 50 µM | inactive | 6.81 µM | 10.5 µM | 3.66 µM |  |  | 5.21 µM |  | 
Nc1cccc(C#Cc2n[nH]c3ccccc23)c1 |  |  |  |  | inactive | 2.84 µM | 8.29 µM | 10.4 µM | > 100 µM | > 100 µM | 5.21 µM | > 1 h | 100%
